sPLA2-III inh: Blocks human group III sPLA2 activity; QFRET BODIPY PC-A2 liposome hydrolysis, fluorescence; inhibition, % at 12.2 µM; 370,000 compounds, 0.56% hits; AID 743126;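 active means inhibition above mean plus 3 SD of compounds lying within the high and low control bounds, cut at about 19% in these data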
SR-BI DiI inh: blocks mouse SR-BI lipid uptake from DiI-HDL. ldlA[mSR-BI] CHO cells, DiI-HDL uptake fluorescence, 3 h. 320,000 compounds, 0.96% hits. Q61009. AID 488896. inhibition, % at 12.5 µM;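 active means mean replicate inhibition of at least 70% and a set share of replicates each scoring 70 or more; inconclusive means meets just one of the two criteria; inactive means fails both criteria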
Target sequence (Q61009 whole entry, looked up): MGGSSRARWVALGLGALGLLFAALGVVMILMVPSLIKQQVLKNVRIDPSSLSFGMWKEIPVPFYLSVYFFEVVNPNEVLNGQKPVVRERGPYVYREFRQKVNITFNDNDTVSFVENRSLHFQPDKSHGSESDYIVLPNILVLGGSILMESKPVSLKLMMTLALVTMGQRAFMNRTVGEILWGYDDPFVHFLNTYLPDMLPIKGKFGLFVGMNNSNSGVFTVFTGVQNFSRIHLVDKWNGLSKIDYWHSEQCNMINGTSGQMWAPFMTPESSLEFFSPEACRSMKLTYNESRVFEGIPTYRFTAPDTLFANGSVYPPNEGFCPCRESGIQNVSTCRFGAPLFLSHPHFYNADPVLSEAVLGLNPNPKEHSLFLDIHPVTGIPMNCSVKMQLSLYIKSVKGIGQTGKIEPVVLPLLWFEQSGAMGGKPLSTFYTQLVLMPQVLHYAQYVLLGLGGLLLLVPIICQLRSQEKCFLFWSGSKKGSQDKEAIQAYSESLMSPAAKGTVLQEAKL
XiGFP reactiv: X-chromosome reactivation activator; 360,000 compounds, 0.055% hits; activation, % at 7.58 µM; XiGFP mouse fibroblasts, % GFP-positive cells imaging, 3 d; cells co-treated with 5-aza-dC sensitizer; scaled so ellipticine positive control = 100%;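 active means mean normalized replicate activation at least 10% and every replicate at or above 10%; inconclusive means only one of the two criteria met; inactive means mean below 10% and not all replicates reach 10%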
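System: SV40-immortalized XiGFP fibroblast cells, line 68-5-11 / Incubation: 3-day compound exposure, then 15 min fixation at room temperature / Compound: single concentration per compound, delivered by pin transfer / Buffer or medium: DMEM plus 5-aza-dC sensitizer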
ARNT TACC3 PPI: ARNT/TACC3 interaction disruption. Q9Y6A5. AlphaScreen His-ARNT PAS-B/GST-TACC3 binding, luminescence; TACC3 fragment carries E629A point mutation. inhibition, % at 9.99 µM. 390,000 compounds, 0.66% hits;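 active means mean inhibition of replicates at least 50% and at least half of replicates each reaching 50%; inconclusive means half or more replicates reach 50% but mean below 50%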
NSD2 inh: blocks human histone methyltransferase NSD2; NSD2 peptide methylation, AlphaScreen, 120 min; inhibition, % at 12.5 µM; 310,000 compounds, 0.54% hits; in the data active means inhibition above about 50%
SR-BI DiI-HDL act: activators of SR-BI mediated HDL lipid uptake; CHO ldlA[mSR-BI] cells, DiI-HDL uptake fluorescence, 3 h; 100 = double the neutral-control signal; activation, % at 12.5 µM; 320,000 compounds, 0.096% hits;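 active means mean replicate activation of at least 60% and every replicate at or above 60%; inconclusive means mean or all-replicate condition met, but not both; inactive means mean below 60% and not all replicates reaching 60%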
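Test system: SR-BI-overexpressing, LDLR-lacking CHO cells; Medium: Ham's F12 with 0.5% BSA, HEPES 25 mM, pH 7.4; Schedule: 3 h, 37 °C; Technique: bottom-read fluorescence, 550/595 nm.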
Each line names hits and unclear results; the compound was inactive in the other large screens. Only some compounds are listed: those with a hit (about 2% of all), similar ones and a draw of the others.

COc1cc2c3nnc(-c4ccc(F)cc4)c-3cn(Cc3ccccc3F)c2cc1OC	XiGFP reactiv 114 (no result: ARNT TACC3 PPI)
CN1CCN(CCC(=O)N/N=C/c2cc([N+](=O)[O-])ccc2O)CC1	ARNT TACC3 PPI 75
CN(C)c1ccc(C=C2C(=O)OC(C)(C(C)(C)C)OC2=O)cc1 (centres undefined)	SR-BI DiI inh inconclusive, ARNT TACC3 PPI active (no result: XiGFP reactiv, NSD2 inh)
COCCNc1ncnc2c1ncn2[C@H]1CN(Cc2ccc(Cl)cc2)C[C@@H](CO)O1	none (no result: SR-BI DiI inh, ARNT TACC3 PPI, SR-BI DiI-HDL act)
COCCCNC(=O)Cn1cnc2sc(C)c(S(=O)(=O)N3CCN(c4ccccc4OC)CC3)c2c1=O	none
CN1/C(=C/C=C/c2n(C)c3cc([N+](=O)[O-])c([N+](=O)[O-])cc3[n+]2C)C(C)(C)c2ccccc21	sPLA2-III inh 48 (no result: SR-BI DiI inh, ARNT TACC3 PPI, NSD2 inh, SR-BI DiI-HDL act)
O=C1CC(=Nc2ccccc2)NN1c1ccccc1	SR-BI DiI inh 108 (no result: XiGFP reactiv, NSD2 inh)
Cc1ccccc1NC1C=CS(=O)(=O)C1 (centres undefined)	none (no result: XiGFP reactiv)
Cc1ccc(-n2nc(C)cc2NC(=O)CC#N)cc1	none (no result: ARNT TACC3 PPI)
CC(=O)Nc1ccc2c(c1)C(=O)N(C)[C@@H]1CC[C@H](CC(=O)NCc3ccccc3Cl)O[C@H]1CO2	none (no result: sPLA2-III inh, SR-BI DiI inh, NSD2 inh, SR-BI DiI-HDL act)
Cc1ccc(Cl)cc1N1CCN(C(=O)C2(S(=O)(=O)c3ccc(Cl)cc3)CC2)CC1	none (no result: XiGFP reactiv, NSD2 inh)
COc1ccc(/C=C(/NC(=O)c2ccccc2)C(=O)N/N=C/c2sccc2C)cc1	SR-BI DiI inh 78
Cc1nc(NC(=O)/C=C/c2ccccc2)sc1C(=O)Nc1ccccc1	SR-BI DiI inh 76 (no result: XiGFP reactiv, NSD2 inh)
O=C(CN1C(=O)NC2(CCCCC2)C1=O)Nc1ccc(N2CCCCC2)cc1	none
CC(=O)c1c(-c2ccccc2)[nH]c2ccccc12	none
COc1ccc(CNC(=O)c2nnn(Cc3ccc(OC)cc3)c2N)cc1	none (no result: NSD2 inh)
COc1cc(NC(=S)N2CCN(CCO)CC2)c(OC)cc1Cl	none (no result: ARNT TACC3 PPI)
CCOc1ccc(C(=O)N/N=C/c2ccc(-c3ccc(S(=O)(=O)Nc4ncccn4)cc3)o2)cc1	none (no result: XiGFP reactiv)
CN1C(=O)c2oc3ccccc3c(=O)c2C1c1ccncc1 (centres undefined)	ARNT TACC3 PPI 93 (no result: sPLA2-III inh, XiGFP reactiv, NSD2 inh)
O=c1oc2ccccc2c2oc3cc(O)c(O)cc3c12	sPLA2-III inh 22 (no result: SR-BI DiI inh, NSD2 inh, SR-BI DiI-HDL act)
CCC(C)NC(=O)CSc1ccc(NC(C)=O)cc1 (centres undefined)	none (no result: XiGFP reactiv)
O=C(N/N=C\c1cc2c(cc1[N+](=O)[O-])OCO2)c1cccs1	none
CC1CCN(C(=O)C(C)Sc2nc(-c3ccccc3)cc(C(F)(F)F)n2)CC1 (centres undefined)	SR-BI DiI inh 87 (no result: XiGFP reactiv)
COc1ccc(NC(=O)N2CCCCN3[C@@H](CO)[C@@H](c4ccc(C#Cc5ccccc5)cc4)[C@@H]3C2)cc1	none (no result: sPLA2-III inh, SR-BI DiI inh, XiGFP reactiv, NSD2 inh, SR-BI DiI-HDL act)
COc1ccc(Br)cc1/C=N/NC(=O)c1cc(OC)c(OC)c(OC)c1	SR-BI DiI inh 75
CCOc1ccc(NC(=O)/C(C#N)=C\c2ccc(N3CCCC3)c(C)c2)cc1	SR-BI DiI inh 101
Cc1cc(=O)oc2c(C)c(OC(C)C(=O)NCc3ccccn3)ccc12 (centres undefined)	none
O=C(CNC(=O)c1ccc(S(=O)(=O)N2CCCC2)cc1)N/N=C/c1ccc(Cl)cc1	SR-BI DiI inh 72
Cc1ccsc1/C=N/NC(=O)c1ccc(-n2cccc2)cc1	SR-BI DiI inh 77 (no result: NSD2 inh)
Cc1cc(NC(=O)COC(=O)CSc2nc3cc(Cl)ccc3n2Cc2ccccc2)no1	none (no result: XiGFP reactiv)
CCCC(=O)Nc1ccc(C(=O)Nc2cc(C(F)(F)F)ccc2Cl)cc1	SR-BI DiI inh 74 (no result: XiGFP reactiv)
Cc1cccc(NC(=O)NNC(=O)c2ccccn2)c1	ARNT TACC3 PPI 48
COc1ccc(OC)c(-c2c3cc(O)c(=O)cc-3oc3cc(O)c(O)cc23)c1	SR-BI DiI inh 91 (no result: sPLA2-III inh, XiGFP reactiv, NSD2 inh)
COc1ccc(C(=O)NCC(=O)NC2=NCCS2)cc1	none (no result: NSD2 inh)
COc1ccc(C(C(=O)NCC2CCCO2)N(Cc2ccccc2)C(=O)c2snc(C(N)=O)c2N)cc1OC (centres undefined)	none
O=C(NC(=S)Nc1cccc(NC(=S)NC(=O)c2ccccc2)c1)c1ccccc1	SR-BI DiI inh 72
CNC(=O)c1ccc(-c2sc3nc(N4CCOCC4)c4c(c3c2N)CCCC4)o1	SR-BI DiI inh 87 (no result: XiGFP reactiv)
Cc1n[nH]c(C)c1S(=O)(=O)NC(C)Cc1ccccn1 (centres undefined)	none (no result: SR-BI DiI inh, XiGFP reactiv, ARNT TACC3 PPI, SR-BI DiI-HDL act)
Cc1cc([N+](=O)[O-])ccc1NC(=O)c1cc2ccccc2o1	none
Cc1[nH]c2ccccc2c1/C=N/NC(=O)CNC(=O)COc1ccccc1	none
O=C(Nc1ccccc1)C1C2CCCCC21 (centres undefined)	none
O=C(CSc1ccc2nnc(-c3ccccn3)n2n1)Nc1nccs1	ARNT TACC3 PPI 60 (no result: NSD2 inh)
CCOC(=O)C1CCN(C(=O)c2ccc(OCC(=O)Nc3ccc(OCC)cc3)c(OC)c2)CC1	SR-BI DiI inh 83
COc1cccc(C2c3c(oc4ccccc4c3=O)C(=O)N2c2ccccn2)c1 (centres undefined)	sPLA2-III inh 20 (no result: ARNT TACC3 PPI, NSD2 inh)
CCN(CC)S(=O)(=O)c1ccc(C(=O)N2CCN=C2SCc2cccnc2)cc1	none (no result: XiGFP reactiv)
COc1cccc(C#Cc2ccc([C@@H]3[C@@H](C#N)N(C(=O)C4CC4)[C@@H]3CO)cc2)c1	none (no result: sPLA2-III inh, SR-BI DiI inh, NSD2 inh, SR-BI DiI-HDL act)
O=C(NCc1ccccc1)c1cc(C2CCCN(C(=O)CCc3ccccc3)C2)on1 (centres undefined)	none (no result: SR-BI DiI inh, ARNT TACC3 PPI, SR-BI DiI-HDL act)
Cc1nc(N2CCCCC2C)c2c(C)c(C(=O)Nc3cccc(C(F)(F)F)c3)sc2n1 (centres undefined)	SR-BI DiI inh 74 (no result: NSD2 inh)
CCOC(=O)Cc1nnc(NC(=O)C(CC)Sc2nc(C)cc(=O)[nH]2)s1 (centres undefined)	ARNT TACC3 PPI 45 (no result: NSD2 inh)
COc1ccc(/C=C/C(=O)Nc2cccc(N3CCOCC3)c2)cc1OC	SR-BI DiI inh 76
CCOC(=O)C(C(=O)OCC)C(=O)c1cc(OC)c(OC)c(OC)c1	none (no result: XiGFP reactiv)
CO[C@@H]1CN(C)C(=O)c2ccc(NC(=O)Nc3cc(F)ccc3F)cc2OC[C@H](C)NC[C@@H]1C	none (no result: sPLA2-III inh, SR-BI DiI inh, NSD2 inh, SR-BI DiI-HDL act)
CCOC(=O)CSc1nc(N2CCOCC2)c2c(c1C#N)CC(C)(C)OC2	SR-BI DiI-HDL act 416
O=C(CSc1ccc2nnc(-c3ccccn3)n2n1)Nc1ccccc1	ARNT TACC3 PPI 47
NC(=O)c1ccc(N=Cc2c(O)ccc3ccccc23)cc1	none
Cc1ccc2c(c1)c1c3n2CC(=C2C(=O)OC(C)(C)OC2=O)NC3CCC1 (centres undefined)	SR-BI DiI inh 78 (no result: XiGFP reactiv, NSD2 inh)
O=C(COc1ccc(S(=O)(=O)NCc2ccccc2)cc1)NCC1CCCO1 (centres undefined)	none (no result: SR-BI DiI inh, XiGFP reactiv, SR-BI DiI-HDL act)
COc1ccc(-c2cc(OC)c3ccccc3n2)cc1	none (no result: XiGFP reactiv)
Cc1nnc2sc(SCC(=O)Nc3nccs3)nn2c1=O	ARNT TACC3 PPI 76 (no result: XiGFP reactiv)
Cc1c(CCC(=O)O)c(=O)oc2cc3occ(-c4ccc(Cl)cc4)c3cc12	ARNT TACC3 PPI 45
CCCCNC(=S)NNC(=O)CCn1nc(C)c(Br)c1C	none (no result: XiGFP reactiv)

Screening data (PubChem BioAssay)
